Experimental data of several laboratories.
Lines come from different studies, so protocols differ.
Target: MAP kinase-interacting serine/threonine-protein kinase 2 (MKNK2, Homo sapiens, UniProt Q9HBH9)

Structure (SMILES)	assay	setting	remaining binding
O=C(c1ccc(Nc2ncc(Cl)c(-c3ccc(Cl)s3)n2)cc1)N1CCC(N2CCCC2)CC1	binding, competition with immobilised ligand	1 µM	4.2%
FC(F)(F)Oc1cccc(-c2cnc3ccc(-c4ccncc4)nn23)c1	cell-free assay, competition with immobilised ligand	5 µM	21%
CNCc1ccccc1-c1csc([C@@H](C)Nc2nc(C)nc3cc(OC)c(OC)cc23)c1	cell-free assay, competition with immobilised ligand	1 µM	63%
O=C(NCCCN1CCOCC1)c1ccc(Nc2nccc(-c3cc4ccccc4s3)n2)cc1	binding, competition with immobilised ligand	1 µM	28%
CN(CCCC(F)(F)F)c1nccc(-c2cnn3ncccc23)n1	binding	1 µM	35%
CCCOc1ccc([C@H]2[C@H](C(=O)O)[C@@H](c3ccc4c(c3)OCO4)CN2CC(=O)Nc2c(CC)cccc2CC)cc1	cell-free assay, competition with immobilised ligand	1 µM	74%
CC1CCCN1c1nccc(-c2cnn3ncccc23)n1 (centres unmarked)	binding	1 µM	46%
CC(C)(C)c1ccc(-c2nc(CBr)nn2-c2cccc(O)c2)cc1	cell-free assay, competition with immobilised ligand	10 µM	62%
c1cncc(-c2cccc(Nc3nccc(NC4CCCCC4)n3)c2)c1	binding, competition with immobilised ligand	10 µM	33%
CN(C)c1nccc(-c2cnc3ncccn23)n1	binding	1 µM	46%
C[C@@H](c1ccc(-n2cnc3c(N)ncnc32)cc1)N1CCc2nn(C)c(Cc3ccccc3)c2C1=O	binding, competition with immobilised ligand	0.1 µM	62%
FC(F)(F)c1ccc2c(c1)nc(-c1cccnc1)n2C1CC1	cell-free assay, competition with immobilised ligand	1 µM	100%
Nc1ncc2c(n1)-c1c([nH]c3ccc(C#CC4CC4)cc13)CCCC2	binding, competition with immobilised ligand	1 µM	77%
CNC(=O)c1ccc(Nc2ncc(C(F)(F)F)c(NCc3nccnc3N(C)S(C)(=O)=O)n2)cc1	cell-free assay, competition with immobilised ligand	0.1 µM	100%
CNC(=O)[C@@H]1CC[C@@H](n2c(-c3ccc4cnccc4c3)nc3ccc(C(=O)NCc4cccc(C(N)=O)c4)cc32)C1	binding, competition with immobilised ligand	1 µM	100%
Cc1cnn2ncc(-c3ccnc(N(C)C)n3)c2c1	binding	1 µM	49%
CN(C(=O)c1ccccc1)c1cc(N(C)c2ccc3c(c2)CCc2ccc(C(=O)NCCN4CCOCC4)cc2C3=O)ccc1F	cell-free assay, competition with immobilised ligand	1 µM	100%
